Results published in ChEMBL document CHEMBL4177548, “Neuroprotective Lignans from the Fruits of Schisandra bicolor var. tuberculata” (2017).
Activity calls are given as the source filed them. No cut-off for these calls is given here.

What was measured:
SH-SY5Y [1] = test: Neuroprotective activity against CoCl2-induced cytotoxicity in human SH-SY5Y cells at 0.0032 to 2 uM pre-incubated for 2 hrs before CoCl2 addition for 14 hrs by MTT assay relative to untreated control; format: functional
In short: (§1)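 SH-SY5Y cells were kept in DMEM with 10% FBS plus penicillin/streptomycin and plated at 15 000 cells/well for 24 h. They were pretreated 2 h with compound (0.0032, 0.08, 2 μM), then challenged with 300 μM CoCl2 (chosen to give 50–70% viability). After 14 h, MTT was added, DMSO-solubilised and read at 570 nm. Values are normalized to control (100%), means ± SEM of three replicates.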

SH-SY5Y [2] = test: Neuroprotective activity against H2O2-induced cytotoxicity in human SH-SY5Y cells at 0.0032 to 2 uM pre-incubated for 2 hrs before H2O2 addition for 14 hrs by MTT assay relative to untreated control; format: functional
In short: (§2)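 Hydrogen peroxide injury: SH-SY5Y cells (DMEM, 10% FBS, penicillin/streptomycin) were seeded at 15 000 cells/well and left 24 h. They received test compounds at 0.0032, 0.08 or 2 μM for 2 h before 350 μM H2O2. MTT read-out followed at 14 h: DMSO dissolution, OD 570 nm. Viability is expressed as % of control, triplicate, means ± SEM, one-way ANOVA with Newman-Keuls.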

SH-SY5Y [3] = test: Neuroprotective activity against Abeta (25 to 35)-induced cytotoxicity in human SH-SY5Y cells at 0.0032 to 2 uM pre-incubated for 2 hrs before Abeta (25 to 35) addition for 14 hrs by MTT assay relative to untreated control; format: functional
SH-SY5Y [4] = test: Neuroprotective activity against CoCl2-induced cytotoxicity in human SH-SY5Y cells at 0.0032 uM pre-incubated for 2 hrs before CoCl2 addition for 14 hrs by MTT assay relative to untreated control; format: functional, cell-based; in short: as §1
SH-SY5Y [5] = test: Neuroprotective activity against H2O2-induced cytotoxicity in human SH-SY5Y cells at 0.0032 uM pre-incubated for 2 hrs before H2O2 addition for 14 hrs by MTT assay relative to untreated control; format: functional, cell-based; in short: as §2
SH-SY5Y [6] = test: Neuroprotective activity against Abeta (25 to 35)-induced cytotoxicity in human SH-SY5Y cells at 0.0032 uM pre-incubated for 2 hrs before Abeta (25 to 35) addition for 14 hrs by MTT assay (reference value: 60.2 to 73.5%); format: functional
SH-SY5Y [7] = test: Neuroprotective activity against Abeta (25 to 35)-induced cytotoxicity in human SH-SY5Y cells at 0.08 uM pre-incubated for 2 hrs before Abeta (25 to 35) addition for 14 hrs by MTT assay (reference value: 60.2 to 73.5%); format: functional
SH-SY5Y [8] = test: Neuroprotective activity against Abeta (25 to 35)-induced cytotoxicity in human SH-SY5Y cells at 2 uM pre-incubated for 2 hrs before Abeta (25 to 35) addition for 14 hrs by MTT assay (reference value: 60.2 to 73.5%); format: functional
SH-SY5Y [9] = test: Neuroprotective activity against Abeta (25 to 35)-induced cytotoxicity in human SH-SY5Y cells at 50 uM pre-incubated for 2 hrs before Abeta (25 to 35) addition for 14 hrs by MTT assay (reference value: 60.2%); format: functional, cell-based

Molecule	Activity (SH-SY5Y [1])	Activity (SH-SY5Y [2])	Activity (SH-SY5Y [3])	Activity (SH-SY5Y [4])	Activity (SH-SY5Y [5])	Activity (SH-SY5Y [6])	Activity (SH-SY5Y [7])	Activity (SH-SY5Y [8])	Activity (SH-SY5Y [9])
COc1cc(C[C@@H](C)[C@H](C)[C@@H](O)c2ccc3c(c2)OCO3)ccc1O	>15%	>15%	>15%	Active	Active	81.6%	83.3%	76.6%	–
COc1cc(C[C@@H](COC(C)=O)[C@@H](C)Cc2ccc(O)c(OC)c2)ccc1O	–	>15%	>15%	–	–	74.1%	81%	83.2%	–
COc1ccc([C@@H]2O[C@@H](c3ccc(O)c(OC)c3)[C@@H](C)[C@H]2C)cc1O	–	–	>15%	–	–	64.5%	77.1%	71%	–
COc1ccc(C(=O)O[C@H](c2ccc(OC)c(OC)c2)[C@@H](C)C(C)=O)cc1OC	–	–	>15%	Active	–	78.4%	85.1%	80.4%	–
C=C(Cc1ccc2c(c1)OCO2)[C@H](C)Cc1ccc(O)c(OC)c1	–	–	>15%	–	Active	84.7%	78.5%	78.1%	–
COc1ccc([C@H]2O[C@@H](c3ccc(OC)c(OC)c3)[C@H](C)[C@@H]2C)cc1OC [GALGRAVIN]	–	>15%	>15%	–	–	76.9%	92.9%	86.7%	–
VITAMIN E	–	–	–	–	–	–	–	–	72.5%
COc1cc(C[C@H](C)[C@H](COC(C)=O)Cc2ccc3c(c2)OCO3)ccc1O	–	>15%	>15%	–	–	73.1%	80.2%	87%	–
COc1cc(C[C@@H](COC(C)=O)[C@@H](C)Cc2ccc3c(c2)OCO3)ccc1O	–	–	–	–	–	68.3%	80.8%	69%	–
COc1cc([C@H]2O[C@@H](c3ccc4c(c3)OCO4)[C@H](C)[C@H]2COC(C)=O)ccc1O	–	>15%	>15%	Active	Active	68.6%	88.6%	79.3%	–
COc1cc(C[C@H](CO)[C@H](C)Cc2ccc3c(c2)OCO3)ccc1O	–	–	–	–	–	70.8%	83.6%	84.2%	–
COc1ccc([C@H]2O[C@H](c3ccc(OC)c(OC)c3)[C@@H](C)[C@H]2C)cc1OC [GANSCHISANDRINE]	>15%	–	>15%	–	–	75.1%	85.3%	79.8%	–
COc1cc(C[C@@H](C)[C@H](C)Cc2ccc(O)c(OC)c2)ccc1O [(-)-DIHYDROGUAIARETICACID]	>15%	–	–	Active	Active	79.2%	85.1%	80.8%	–
COc1cc([C@H]2O[C@@H](c3ccc(OC)c(OC)c3)[C@H](C)[C@H]2C)ccc1O	–	–	–	Active	–	81.7%	75.3%	75.3%	–
COc1cc(C[C@H](C)[C@H](CO)Cc2ccc3c(c2)OCO3)ccc1O	–	–	>15%	Active	–	75.8%	88.2%	82.4%	–
C[C@@H]1[C@@H](CO)[C@H](c2ccc3c(c2)OCO3)O[C@H]1c1ccc2c(c1)OCO2	–	–	>15%	Active	–	71.3%	94.3%	87.3%	–
COc1cc([C@H]2c3cc4c(cc3C[C@@H](C)[C@@H]2C)OCO4)ccc1O	–	–	>15%	Active	–	84.5%	71.9%	75.7%	–
COc1cc(C[C@H](CO)[C@H](C)Cc2ccc(O)c(OC)c2)ccc1O	–	>15%	–	–	–	77.4%	74.3%	69.2%	–
COc1cc(C[C@@H](C)[C@H](C)Cc2ccc3c(c2)OCO3)ccc1O	–	>15%	–	Active	–	73.5%	77.1%	72%	–
